The values that follow come from ChEMBL document CHEMBL1129612, “New low-density lipoprotein receptor upregulators acting via a novel mechanism” (J Med Chem, 1996).

In this assay the test system is HepG2. Nature of the assay: Compound was tested in vitro for up-regulation of low density lipoprotein (LDL) receptor in human hepatocytes (HepG2 cells) at a concentration 3 uM. The assay is classed as functional. In outline: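 HepG2 cells (passage ≤10, DMEM with FCS, 5% CO2, 37 °C) plated at 10 000 cells/well and grown 3 days to 80% confluence. Compound at 3 µM added in DMEM with 1% BSA for 24 h. Cell-surface LDL receptors measured by fluorescence immunoassay: MAC-C7 antibody, then alkaline phosphatase-conjugated anti-mouse IgG, substrate ATTAPHOS. Cell number read by propidium iodide. Five replicates, mean % increase.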
Turning to `O=C(CCC1CCCCC1)Nc1ccc(F)c(NC(=O)c2ccc(O)cc2)c1`, the Activity came to 12%.

In the case of `Cc1ccc(NC(=O)CCc2ccccc2)cc1NC(=O)c1ccc(O)cc1`, the Activity was -20%.

Regarding `Cc1ccc(NC(=O)CCC2CCCCC2)cc1NC(=O)c1ccc2c(c1)OCO2`, the Activity is listed as 111%.

For the compound `Cc1ccc(NC(=O)CCC2CCCCC2)cc1NC(=O)c1ccc(O)cc1`, the Activity is 80%.

With `Cc1ccc(NC(=O)CCC2CCCCC2)cc1NC(=O)c1cc[n+]([O-])cc1`, the Activity was 7%.

With `Cc1ccc2[nH]c(-c3cc(NC(=O)CCC4CCCCC4)ccc3C)nc2c1`, the Activity was determined as 91%.

Consider `CC(=O)Oc1ccc(C(=O)Nc2cc(NC(=O)COC3CCCCC3)ccc2C)cc1`, for which the Activity is on record as 17%.

Consider `Cc1ccc(NC(=O)CCC2CCCCC2)cc1NC(=O)c1ccccc1`, for which the Activity is recorded as 50%.

`Cc1ccc(NC(=O)CCC2CCCCC2)cc1NC(=O)c1ccc(N)cc1`: the Activity is reported as 58%.

As for `Cc1ccc(NC(=O)CCC2CCCCC2)cc1-c1nc2ccccc2[nH]1`, the Activity worked out at 45%.

Take `CC[C@H](C)C(=O)O[C@H]1C[C@@H](C)C=C2C=C[C@H](C)[C@H](CC[C@@H]3C[C@@H](O)CC(=O)O3)[C@H]21` [LOVASTATIN]: the Activity stood at 70%.

In the case of `Cc1ccc(NC(=O)CCCC2CCCCC2)cc1NC(=O)c1ccc(O)cc1`, the Activity is listed as 32%.

Regarding `Cc1ccc(NC(=O)CCC2CCCCC2)cc1/C=C(\C#N)c1ccc2c(c1)OCO2`, the Activity was 108%.

As for `Cc1ccc(NC(=O)CCN2CCCCC2)cc1NC(=O)c1ccc(O)cc1`, the Activity is reported as -2%.

On to `Cc1ccc(NC(=O)CCC2CCCCC2)cc1NC(=O)c1ccncc1`, for which the Activity was -5%.

Turning to `Cc1ccc(NC(=O)CCC2CCCCC2)cc1NC(=O)c1ccc(CO)cc1`, the Activity is on record as 44%.

Regarding `Cc1ccc(NC(=O)CCC2CCCCC2)cc1NC(=O)C1CCCCC1`, the Activity is given as 0%.

In the case of `CC(=O)Oc1ccc(C(=O)Nc2cc(NC(=O)CCC3CCCCC3)ccc2C)cc1`, the Activity was 82%.

As to `Cc1ccc(NC(=O)CCC2CCCCC2)cc1NCc1ccc(O)cc1`, the Activity is -11%.

Regarding `Cc1ccc(NC(=O)NCC2CCCCC2)cc1NC(=O)c1ccc(O)cc1`, the Activity is listed as 10%.

`COc1ccc(NC(=O)CCC2CCCCC2)cc1NC(=O)c1ccc(OC(C)=O)cc1`: the Activity was -13%.

For `Cc1ccc(C(=O)CCCC2CCCCC2)cc1NC(=O)c1cccnc1`, the Activity stood at 111%.

As to `Cc1ccc(NC(=O)CCC2CCCCC2)cc1-c1nc2cc(O)ccc2[nH]1`, the Activity turned out to be 134%.

Regarding `Cc1ccc(C(=O)NCCC2CCCCC2)cc1NC(=O)c1ccc(O)cc1`, the Activity is given as 75%.

Regarding `COC(=O)c1ccc(C(=O)Nc2cc(NC(=O)CCC3CCCCC3)ccc2C)cc1`, the Activity was found to be 3%.

Consider `O=C(CCC1CCCCC1)Nc1ccc(Cl)c(NC(=O)c2ccc(O)cc2)c1`, for which the Activity came out at 8%.

For the compound `Cc1ccc(NC(=O)CCC2CCCCC2)cc1NC(=O)c1ccccc1O`, the Activity is on record as 0%.

Consider `Cc1ccc(NC(=O)CCC2CCCCC2)cc1NC(=O)c1ccc([N+](=O)[O-])cc1`, for which the Activity amounted to 11%.

Take `Cc1ccc(NC(=O)CCC2CCCC2)cc1NC(=O)c1ccc(O)cc1`: the Activity was 25%.

As to `Cc1ccc(NC(=O)CC2CCCCC2)cc1NC(=O)c1ccc(O)cc1`, the Activity is 3%.

In the case of `CC(=O)Oc1ccc(C(=O)Nc2cccc(NC(=O)CCC3CCCCC3)c2)cc1`, the Activity is 6%.

`Cc1ccc(NC(=O)CCC2CCCCC2)cc1/C=C(\C#N)c1ccc(O)cc1`: the Activity came out at 21%.

Consider `Cc1ccc(NC(=O)OCC2CCCCC2)cc1NC(=O)c1ccc(O)cc1`, for which the Activity is 16%.

Take `Cc1ccc(NC(=O)CCC2CCCCC2)cc1/C=C(\C#N)c1cccnc1`: the Activity was found to be 126%.

`Cc1ccc(NC(=O)CCC2CCCCC2)cc1NC(=O)c1cccnc1`: the Activity amounted to 83%.

`Cc1ccc(C(=O)CCCC2CCCCC2)cc1NC(=O)c1ccc(O)cc1`: the Activity was 10%.

Regarding `O=C(CCC1CCCCC1)Nc1ccc(O)c(NC(=O)c2ccc(O)cc2)c1`, the Activity is -3%.

Take `O=C(CCC1CCCCC1)Nc1ccc(Br)c(NC(=O)c2ccc(O)cc2)c1`: the Activity was found to be 6%.

Take `CCCCCCCCC(=O)Nc1ccc(C)c(NC(=O)c2ccc(O)cc2)c1`: the Activity is reported as -10%.

For the compound `Cc1ccc(NC(=O)CCC2CCCCC2)cc1C(=O)Nc1ccc(O)cc1`, the Activity was found to be 60%.

As for `Cc1ccc(NC(=O)CCC2CCCCC2)cc1NC(=O)c1cccc(O)c1`, the Activity amounted to 59%.
